# Screening results (PubChem BioAssay)
# MrgX1 ag – activates human MrgX1 receptor signaling; Q96LB2; MrgX1-HEK293 cells, Fluo-4 calcium fluorescence, agonist mode; stronger effect = higher value; B-score at 10 µM; 310,000 compounds, 0.44% hits;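 active means calcium response B-score plate-corrected fluorescence ratio at least 3 library SD, with starting fluorescence B-score inside 5 SD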
# Target sequence (Q96LB2 whole entry, looked up): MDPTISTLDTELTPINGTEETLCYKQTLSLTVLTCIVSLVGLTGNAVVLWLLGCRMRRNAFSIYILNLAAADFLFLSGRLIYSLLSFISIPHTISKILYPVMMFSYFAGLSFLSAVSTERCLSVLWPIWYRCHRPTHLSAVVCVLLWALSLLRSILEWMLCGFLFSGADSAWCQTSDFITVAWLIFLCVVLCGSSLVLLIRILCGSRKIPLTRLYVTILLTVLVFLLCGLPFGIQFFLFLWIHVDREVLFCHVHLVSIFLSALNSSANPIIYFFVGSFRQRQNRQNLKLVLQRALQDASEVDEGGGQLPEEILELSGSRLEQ
#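 Material – MrgX1-expressing HEK293 cells · Input – 15,000 cells seeded per well · Dosing – compound as first of three additions · Times – overnight seeding, then 1 h dark dye loading · Measured by – kinetic Fluo-4 NW fluorescence of intracellular calcium · Read-out – B-scored fluorescence response ratio · Benchmarks – positive and negative control wells on each plate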
# RGS4 act – RGS4 potentiation or activation. HEK293 M3R/inducible RGS4, carbachol calcium flux Fluo4; stronger effect = lower value. B-score at 10 µM. 310,000 compounds, 0.92% hits;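 active means B-score of the integrated calcium signal more than 4 SD below the library mean, with starting fluorescence not abnormally high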;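 further: negative B-score means reduced calcium response which marks RGS4 activation or potentiation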
#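 System – HEK293 FlpIn-TREx cells, stable M3R, doxycycline-inducible RGS4 · Reagent – ECmax carbachol challenge · Times – compound preincubation 20 min at room temperature before agonist · Technique – Fluo4 fluorescence kinetic imaging of calcium · Measure – B score of integrated Fluo4 ratio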
# RGS4 inh – inhibitors of human RGS4. 310,000 compounds, 0.45% hits. HEK293 M3R/RGS4 inducible, Fluo-4 calcium flux; stronger effect = higher value; triggered by carbachol at its EC20. P49798. B-score at 10 µM;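 active means B-score, a plate-corrected calcium signal, over three deviations above library mean, with baseline fluorescence within five deviations of library mean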;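 further: RGS4 expression induced by doxycycline in cells with stable M3 receptor; B-score is computed from the integrated fluorescence ratio over baseline after carbachol; higher B-score means a larger calcium signal and so more RGS4 inhibition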
# MrgX1 PAM – allosterically activates human MrgX1 receptor signaling; 310,000 compounds, 0.63% hits; MrgX1-HEK293, Fluo-4 calcium flux, FDSS; stronger effect = higher value; B-score at 10 µM;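 active means plate-corrected calcium response at least 3 library SD above typical, normal starting fluorescence, not activating the receptor alone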;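 further: compound read alongside a low EC10 to EC30 dose of BAM8-22 agonist; peak minus trough fluorescence over baseline measured at the second addition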
# MrgX1 antagonist – human MrgX1 receptor antagonism, primary screen; 310,000 compounds, 1.3% hits; MRGX1-HEK293 calcium flux, Fluo-4, BAM8-22 antagonism; stronger effect = lower value; Q96LB2; B-score at 10 µM;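 active means calcium-response B-score plate-corrected more than 3 library SD below zero, starting fluorescence within 5 deviations, no agonist response on first addition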;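 further: peak minus trough fluorescence over baseline after final BAM8-22 challenge near maximal dose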
# The depositor's hits bear a star; i = inactive; . = not tested or not shown. Only some compounds are listed: those with a hit (about 3.5% of all), similar ones and a draw of the others.
SMILES,MrgX1 ag,RGS4 act,RGS4 inh,MrgX1 PAM,MrgX1 antagonist
O=C(Nc1ccccc1C(F)(F)F)C1CCN(C(=O)c2cccs2)CC1,i,i,i,i,i
N#CCCN(Cc1cccnc1)S(=O)(=O)c1ccc(S(=O)(=O)NC2CCCCC2)cc1,i,i,i,i,-5.6*
CCC(=O)Oc1ccc(C2NC(=O)c3ccccc3O2)cc1OC (configuration not stated),i,-7.6*,i,i,i
C/C(=C/CCC(C)C1CCC2(C)C3CCC4C(C)(C)C(=O)CCC4(C)C3=CCC12C)C(=O)O (configuration not stated),.,-7.8*,i,.,.
CC(=O)N(C(C)=O)S(=O)(=O)c1ccc(N=NN2CCCCC2)cc1,i,i,i,i,i
C/C(=C/CCC(C)[C@H]1CC[C@@]2(C)C3=C(CC[C@]12C)[C@@]1(C)CCC(=O)C(C)(C)[C@@H]1CC3)C(=O)O (some centres not stated),i,-12*,i,i,i
Cc1ccc(C2C(C#N)=C(N)SC(N)=C2C#N)c(C)c1,52*,i,i,i,i
c1coc(-c2nnc3sc(Cc4cccs4)nn23)c1,i,i,i,i,-7.2*
CC(=O)Oc1cccc(/C=c2\sc3nc(-c4ccco4)nn3c2=O)c1,i,i,i,i,i
COc1ccc2nc(NC(=O)c3ccccc3O)sc2c1,i,i,i,i,i
O=C(COc1ccc(-c2ccccc2)cc1)NNC(=O)NC1CCCCC1,i,i,i,i,i
Cc1cc(NC(=O)C(=O)c2cn(C)c3ccccc23)no1,i,i,i,i,i
CCN(C1CCS(=O)(=O)C1)S(=O)(=O)c1ccc(OC)c(OC)c1 (configuration not stated),i,i,i,i,i
Cc1cccc(C)c1NC(=O)/C(=C/c1ccco1)c1ccccc1,i,i,i,12*,i
Cc1cc(C)c2c(c1)C(=O)/C(=C/c1ccc(C(=O)O)cc1)CC2,i,i,i,16*,i
CC(=Nc1ccccc1O)c1sc2ccccc2c1O,i,i,i,i,i
COc1ccc(OCC2c3cc(OC)c(OC)cc3CCN2C(=O)C(C)C)cc1 (configuration not stated),.,i,i,.,.
CC(O)CNc1nc2ccccc2n1CC(=O)NCC(F)(F)F (configuration not stated),i,i,i,i,i
Cc1ccccc1C(=O)NNC(=O)c1ccc(F)cc1,i,i,i,i,-7.1*
CCN(CC)Cc1ccccc1Sc1ccccc1,i,-9.2*,i,i,i
CC(c1ccccc1)N1C(=O)c2ccc(C(=O)NCc3cccnc3)cc2C1=O (configuration not stated),i,i,i,i,i
Cc1cccc(C)c1OCC(O)Cn1c2ccccc2c2ccccc21 (configuration not stated),i,-7.1*,i,i,i
Cc1ccc(-n2c(CSc3nc(C)cc(C)n3)nnc2SCC(=O)NCc2ccco2)cc1,i,i,i,i,-6.6*
Cc1ccc(O)c(Sc2cc(C)ccc2O)c1,29*,i,i,i,i
C/C(O)=C(/C=Nc1ccccc1)C(=O)Nc1ccccc1,i,i,i,i,i
COC(=O)c1c(NC(=O)CSc2nnc(-c3ccco3)n2C)sc(C)c1C,i,i,i,i,i
O=S(=O)(c1ccc(-c2ccon2)s1)N1CCN(c2ccncc2)CC1,53*,i,i,i,i
CC12CCC(C/C1=N\OC(=O)c1ccc(F)cc1)C2(C)C (configuration not stated),i,i,i,8.4*,i
O=C(c1ccco1)N(CCC(c1ccccc1)c1ccco1)Cc1ccccc1 (configuration not stated),i,i,i,i,i
N#CC(C#N)=C1C(=O)N(CCN2CCOCC2)c2ccccc21,i,i,i,i,i
